# Measurements of several laboratories.
# Protocols differ between the studies behind these lines. pIC50: −log10 of the molar value.
# Cell line: A549
# Read-out: cell growth or viability
Structure (SMILES),test,setting,pIC50
COc1ccccc1/C=C/CNCC(O)COc1cccc2c1[nH]c1ccccc12 (stereo not shown),CCK-8,72 h,4.95
CCN(CC)CCCn1cccc1/C=N/NC(=O)Nc1cc2c(Nc3ccc(F)c(Cl)c3)ncnc2cc1OC,MTT,72 h,5.62
COc1ccccc1/C=C/CNCC(O)COc1cccc2[nH]ccc12 (stereo not shown),CCK-8,72 h,4.57
O=C(Nc1nnc(-c2cc3ccccc3[nH]2)s1)c1cc2c([nH]c3ccccc32)c(-c2ccc(F)cc2)n1,MTT,72 h,5.44
O=C(NC(=S)NCc1ccccc1)c1ccc2ccccc2c1,,48 h,5.26
CS(=O)(=O)c1ccc(-n2cc(C=N/N=c3\[nH]c(-c4ccc(Br)cc4)cs3)c(-c3ccc([N+](=O)[O-])cc3)n2)cc1,MTT,48 h,4.55
COc1cc2ncnc(Nc3ccc(F)c(Cl)c3)c2cc1NC(=O)N/N=C/c1cccn1CCCN1CCCCC1,MTT,72 h,5.51
C=CC(=O)Nc1cc(Nc2nccc(-c3cn(C)c4ccccc34)n2)c(OC)cc1N(C)CCN(C)C,MTT,,6.42
Cc1cc(C)cc(NC(=O)NNC(=O)c2ccc(Nc3nccc(-c4ccccn4)n3)cc2)c1,MTT,24 h,< 4.40
COc1ccc(NC(=O)Nc2ccc(OCc3nccc(OCC(F)(F)F)c3C)cc2)cc1,MTT,72 h,4.90
COc1ccc(C(=O)O[C@@H]2CN3Cc4c(cc5c(c4OC)OCO5)[C@@]24C=C[C@H](OC)C[C@@H]34)cc1,WST-1,,< 5.00
Nc1ccc(Cl)c[n+]1[Pt-2]([Cl])([Cl])[n+]1cc(Cl)ccc1N,MTT,48 h,5.20
O=C(/N=C1\SCC(=O)N1C1CCCCC1)c1ccc2ccccc2c1,,48 h,4.72
COc1ccc2c(c1)/C(=N/NC(=O)c1cc3ccccc3[nH]1)C(=O)N2,,,5.18
CC1=C(O)C(=O)C=C2C1=CC=C1[C@@]2(C)CC[C@@]2(C)[C@@H]3C[C@](C)(C(=O)OCCCCCCO)CC[C@]3(C)CC[C@]12C,MTT,48 h,< 4.00
C=CC(=O)Nc1cc(Nc2nc(N3CCc4sccc4C3)c3cccnc3n2)c(OC)cc1N(C)CCN(C)C,MTT,,4.66
CCCNc1nc(NCCC)nc(Nc2ccc(Br)cc2)n1,SRB,72 h,4.79
COc1cc(CNC(=O)C[C@H](C)CCC=C(C)C)ccc1OCc1cn(-c2ccc(Cl)cc2)nn1,SRB,48 h,4.98
Cc1ccc(C)n1-c1ccc(-c2nnc(-c3ccc(Br)cc3)[nH]2)cc1,MTT,72 h,3.65
CN1CCN(C/C=N/NC(=O)Nc2cc3c(Nc4ccc(F)c(Cl)c4)ncnc3cc2O[C@H]2CCOC2)CC1,MTT,72 h,5.36
C=CC(=O)Nc1cc(Nc2nc(N3CCc4sccc4C3)c3cccnc3n2)c(OC)cc1N(C)C,MTT,,< 4.30
COc1ccnc(COc2ccc(NC(=O)Nc3ccc(Cl)cc3)cc2)c1OC,MTT,72 h,4.98
